hERG protect: hERG rescue from dofetilide block, primary screen, cell-based, CHO-hERG, FluxOR thallium flux, dofetilide IC70 | Voltage-gated inwardly rectifying potassium channel KCNH2 (Homo sapiens), Q12809 | AID 1511, 2009 | dofetilide IC70 present | 310,000 compounds, 0.51% hits | activation (rescue from dofetilide block), less the hit threshold, % at 10 µM;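 active means activation above the mean of controls blocked by dofetilide plus 5 SD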;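 further: thallium influx through hERG after potassium depolarization seen as dye fluorescence rise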
Target sequence (Q12809 whole entry, looked up): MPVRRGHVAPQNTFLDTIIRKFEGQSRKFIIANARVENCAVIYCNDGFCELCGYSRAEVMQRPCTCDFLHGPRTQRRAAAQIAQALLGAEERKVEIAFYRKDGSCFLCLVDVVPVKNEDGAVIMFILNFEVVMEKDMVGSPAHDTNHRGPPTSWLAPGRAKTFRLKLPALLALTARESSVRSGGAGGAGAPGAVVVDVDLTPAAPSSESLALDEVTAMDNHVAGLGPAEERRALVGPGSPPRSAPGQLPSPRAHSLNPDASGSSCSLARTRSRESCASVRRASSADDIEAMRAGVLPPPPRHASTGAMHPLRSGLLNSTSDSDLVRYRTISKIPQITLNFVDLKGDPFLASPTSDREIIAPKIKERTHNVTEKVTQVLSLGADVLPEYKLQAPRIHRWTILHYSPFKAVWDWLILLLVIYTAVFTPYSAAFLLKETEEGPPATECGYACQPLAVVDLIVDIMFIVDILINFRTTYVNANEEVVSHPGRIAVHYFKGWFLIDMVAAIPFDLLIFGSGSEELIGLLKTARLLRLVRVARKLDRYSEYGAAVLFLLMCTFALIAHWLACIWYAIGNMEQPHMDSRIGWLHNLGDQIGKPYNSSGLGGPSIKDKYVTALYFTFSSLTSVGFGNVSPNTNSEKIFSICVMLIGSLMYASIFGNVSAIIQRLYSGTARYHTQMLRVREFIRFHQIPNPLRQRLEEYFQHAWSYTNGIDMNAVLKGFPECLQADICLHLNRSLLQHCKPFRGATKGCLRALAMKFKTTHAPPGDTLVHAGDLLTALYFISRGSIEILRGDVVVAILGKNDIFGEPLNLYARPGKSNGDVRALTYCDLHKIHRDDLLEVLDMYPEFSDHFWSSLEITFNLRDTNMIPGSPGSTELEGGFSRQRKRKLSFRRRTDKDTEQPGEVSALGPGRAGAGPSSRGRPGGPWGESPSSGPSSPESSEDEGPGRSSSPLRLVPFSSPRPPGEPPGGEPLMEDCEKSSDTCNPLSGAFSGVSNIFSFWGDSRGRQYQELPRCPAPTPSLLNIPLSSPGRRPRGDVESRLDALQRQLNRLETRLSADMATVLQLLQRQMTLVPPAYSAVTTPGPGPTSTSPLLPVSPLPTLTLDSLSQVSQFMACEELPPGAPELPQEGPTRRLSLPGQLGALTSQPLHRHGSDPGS
KCNK9 block: KCNK9 potassium channel inhibitors, primary screen, HEK293 cells, thallium flux; FluxOR thallium flux fluorescence; hits give low values; Potassium channel subfamily K member 9 (Homo sapiens), Q9NPC2; B-score at 10 µM; 310,000 compounds, 1.2% hits;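 active means ratio B-score over 3 SD below the library mean, with starting fluorescence within 5 SD of its mean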;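 further: negative B-score means less thallium flux so channel inhibition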
KCNQ1 pot: potentiators or activators of KCNQ1 channel, primary screen, cell-based, thallium flux, high-throughput | CHO-K1 KCNQ1, thallium flux FluxOR fluorescence; hits give high values | B-score at 10 µM | Potassium voltage-gated channel subfamily KQT member 1 (Homo sapiens), P51787 | 310,000 compounds, 0.35% hits;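 active means fluorescence ratio B-score, a plate-corrected score, at least three library SD, with initial intensity B-score within 5 SD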
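System: CHO-K1 cells stably expressing KCNQ1 / Medium: assay buffer for compound exposure, DMSO matched across wells / Reagent: thallium- and potassium-containing depolarizing buffer / Compound: one concentration, matched DMSO / Incubation: 20 min compound pretreatment at room temperature / Measured by: kinetic FluxOR fluorescence, 10 s baseline plus 110 s post-stimulus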
Cl transport mod: KCC2 cotransporter modulators, thallium flux, primary screen, cell-based, HEK293 KCC2, FluoZin-2 fluorescence, MLSMR. KCC2 cells, thallium flux FluoZin-2 fluorescence. 190,000 compounds, 2.2% hits. B-score of Tl+ flux slope (higher = more flux/activation; lower = inhibition) at 10 µM. AID 1456, 2008;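 active means thallium flux slope and its plate-corrected score both differing from the plate sample mean at a set confidence after two filtering rounds, in either direction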;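 further: slope of fluorescence scaled to starting intensity during 10 to 20 s after thallium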
KCNK3 block: human KCNK3 channel inhibitors, primary screen, CHO cells, FluxOR thallium flux, B-score; FluxOR fluorescence; hits give low values; B-score at 10 µM; 340,000 compounds, 0.84% hits;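 active means B-score under library mean minus 4 SD, starting fluorescence ratio at most library mean plus 5 SD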;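 further: more negative B-score means stronger inhibition of thallium flux through KCNK3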
KCNQ1 block: inhibitors of human KCNQ1 channel, primary screen, cell-based, thallium flux, high-throughput | CHO-K1 KCNQ1, FluxOR thallium flux fluorescence; hits give high values | B-score at 10 µM | 310,000 compounds, 1.3% hits;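 active means compounds whose thallium flux B-score, printed positive for inhibition, exceeds three library SD while starting fluorescence stays within three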;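 further: channel opened by potassium depolarization with thallium stimulus after 20 min compound exposure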
KCNQ1 block val: KCNQ1 potassium channel inhibitors, confirmation, cell-based, Tl flux, duplicate; 1,600 compounds, 93% hits; AID 588353, 2011; inhibition, % at 10 µM; shares compounds with KCNQ1 block; KCNQ1 cell line, FluxOR thallium flux fluorescence;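 active means primary screen active, with duplicate mean exceeding buffer control mean plus 3 SD of buffer wells, cut at about 28% in these data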;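 further: 0% = buffer control ratio and 100% = XE991 inhibitor control ratio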
CHO KCNQ1 ctr: thallium flux effects in parental CHO cells, counter-screen for KCNQ1 inhibitor project, cell-based, Tl flux. fluorescence ratio (Tl flux) at 10 µM. 1,600 compounds, 21% hits. AID 588366, 2011. parental CHO-K1, FluxOR thallium flux fluorescence ratio; hits give low values; zero means no signal rise above baseline. shares compounds with KCNQ1 block;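 active means mean of duplicate thallium-flux fluorescence ratios in parental host cells more than 5 SD below the buffer control mean, cut at about 0.38 in these data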;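 further: ratio is peak minus minimum fluorescence divided by baseline fluorescence; actives read low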
KCNQ1 ephys val: KCNQ1 channel inhibitors, confirmation, orthogonal assay, cell-based, automated electrophysiology; KCNQ1-CHO cells, automated patch clamp current; calls only at 10 µM; AID 624120, 2012; shares compounds with KCNQ1 block; 490 compounds, 20% hits;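 active means KCNQ1 current drop exceeding 3 SD of negative control wells, seen in both duplicate runs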;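 further: steady state current during a 2 s step from -80 to +40 mV; negative values mean current inhibition and positive values mean potentiation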
KCNQ2 spec: KCNQ2 channel inhibition, selectivity assay for KCNQ1 inhibitor project, cell-based | shares compounds with KCNQ1 block | 1,600 compounds, 71% hits | AID 651746, 2012 | inhibition, % at 10 µM | KCNQ2 cells, FluxOR thallium flux fluorescence;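 active means mean percent inhibition of the KCNQ2 thallium signal more than 5 SD above the buffer-only control wells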;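 further: KCNQ2 expressed in CHO cells; 0% = buffer control wells and 100% = XE-991 inhibitor control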
KCNQ1 KCNE1 spec: KCNQ1/KCNE1 channel inhibition, selectivity assay for KCNQ1 inhibitor project, CHO-K1 cells, thallium flux, FluxOR | inhibition, % at 10 µM | FluxOR thallium flux fluorescence | shares compounds with KCNQ1 block | 1,600 compounds, 77% hits;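 active means mean percent inhibition of duplicate wells above the buffer-only control mean plus 3 SD of those controls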;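 further: 0% = buffer only wells and 100% = XE-991 inhibitor control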
Starred values were filed as active, the others as inactive. Sampled rows, rich in hits. Any-hit rate of the full collection: about 4.1%.

Screening C/C(=N\NC=O)c1ccncc1 returned hERG protect -19, KCNK9 block inactive, KCNQ1 pot inactive, Cl transport mod 1.5, KCNK3 block inactive and KCNQ1 block inactive.
Screening Cc1ccc(-n2cc(-c3ccccc3)c3c(N4CCOCC4)ncnc32)cc1 returned hERG protect -12, KCNK9 block inactive, KCNQ1 pot inactive, Cl transport mod -0.86, KCNK3 block inactive, KCNQ1 block 12*, KCNQ1 block val 94*, CHO KCNQ1 ctr 0.42, KCNQ1 ephys val inactive, KCNQ2 spec 107%* and KCNQ1 KCNE1 spec 134%*.
O=C(Cn1nnc2ccccc21)OCC(=O)c1ccc(Cl)cc1 was read as hERG protect -12, KCNK9 block inactive, KCNQ1 pot inactive, Cl transport mod -0.43, KCNQ1 block 7*, KCNQ1 block val 0, CHO KCNQ1 ctr 0.48, KCNQ2 spec inactive and KCNQ1 KCNE1 spec 42%*.
For CCOC(=O)c1cc(C#N)c(Oc2ccccc2OC)nc1-c1ccccc1 the results were hERG protect -6, KCNK9 block inactive, KCNQ1 pot inactive, KCNK3 block inactive, KCNQ1 block 7*, KCNQ1 block val 92*, CHO KCNQ1 ctr 0.42, KCNQ1 ephys val inactive, KCNQ2 spec 80%* and KCNQ1 KCNE1 spec 94%*.
COc1ccc(C(=O)NC(=S)N2CCCCC2)cc1 was read as hERG protect -2, KCNK9 block inactive, KCNQ1 pot inactive, Cl transport mod 2.7, KCNK3 block inactive and KCNQ1 block inactive.
`Cc1ccc(NC(=O)Nc2nnc(-c3ccncc3)s2)cc1C` gave hERG protect -8, KCNK9 block inactive, KCNQ1 pot inactive, Cl transport mod 0.44, KCNK3 block inactive, KCNQ1 block 11*, KCNQ1 block val 105*, CHO KCNQ1 ctr 0.5, KCNQ1 ephys val inactive, KCNQ2 spec inactive and KCNQ1 KCNE1 spec 57%*.
`CCc1ccc(NC(=O)CSc2nc3ccccc3nc2N2CCCCC2)cc1` gave hERG protect -6, KCNK9 block inactive, KCNQ1 pot inactive, KCNK3 block inactive and KCNQ1 block inactive.
